According to paper PMC4109024 (Nature communications, 2014):
Entries after “also recorded” stand apart in the source; their conditions may differ.

Assays:
[1] = test system: CNGB3-MYC expressing HEK293T cells; test: TUNEL apoptosis assay, CNGB3-MYC HEK293T cells; format: cell-based
Procedure, shortened: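 HEK293T cells transfected with CNGB3–MYC were cultured for 20 h at 37 °C with one of these treatments: no peptide; targeting peptide, 100 μg/ml; pro-apoptotic peptide, 100 μg/ml; its conjugate, 100 μg/ml; endosome-escaping conjugate, 25 μg/ml; or conjugates at 100 plus 25 μg/ml. Stocks were 100 μg/μl in DMSO. Apoptosis was detected by immunoperoxidase TUNEL.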

[2] = test system: CNGB3-Myc transfected A431 cells; test: Cell viability assay, CNGB3-positive A431 cells; format: cell-based; conditions: 37°C, 6 hours, ATP by CellTiter Glo; for Concentration above which cell viability was affected, CNGB3-positive A431: single peptide
Procedure, shortened: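 CNGB3–MYC-transfected A431 cells, with untransfected CNGB3-negative A431 as control, grown in DME/F12 with 10% FCS. Cells were exposed to single peptides or the two-peptide combination at a range of concentrations for 6 h at 37 °C. Peptide stocks were 100 μg/μl in DMSO, and a DMSO-only control was run at 0.01% final. Viability was read as ATP content by CellTiter Glo luminescence.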

[3] = test system: CNGB3-MYC expressing HEK293T cells; test: Biotin-z13 localization / endosome-escaping activity; format: cell-based; conditions: 37°C, 30 min, biotin-z13 in presence of HLAH-z13; Alexa 488-avidin
[4] = test system: human endometrial adenocarcinoma Ishikawa cells; test: Phage binding/internalization to Ishikawa cells; format: cell-based; conditions: cloned phage, 37°C, 30 min; plaque forming assay; repeated three times
Procedure, shortened: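 Phage clones came from a T7 library of linear 9-mer peptides. Each selection round had two steps: 1 h in vivo subtraction in female mouse peritoneum, then 30 min internalization into Ishikawa monolayers at 37 °C. Clones from three such rounds were each added to Ishikawa monolayers, or A431 controls, for 30 min at 37 °C. Internalized phage was counted by plaque assay, and binding was expressed as plaques recovered relative to phage added.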

[5] = test system: CNGB3-expressing A431 cells; test: Inhibition of KLAK-z13 plus HLA-z13 cytotoxicity by z13 / palmitoyl-z13; format: cell-based; conditions: KLAK-z13 100 μg/ml + HLA-z13 25 μg/ml, 37 °C, 6 hours; average of triplicate; repeated three times
[6] = test system: Ishikawa cell surface proteins; test: z13 affinity isolation of biotinylated Ishikawa cell surface proteins; format: binding, human; conditions: biotinylated Ishikawa lysate; z13 peptide 1 mg/ml elution; avidin blot
Procedure, shortened: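 Ishikawa monolayers were surface-biotinylated with sulpho-NHS-LC-biotin (0.5 mg/ml in PBS, 30 min) and solubilized at 4 °C in TBS with 50 mM octyl-thio-glucoside and protease inhibitors. Lysate was precleared on agarose for 2 h at 4 °C, then bound to peptide-conjugated agarose. Elution used peptide at 1 mg/ml, with an irrelevant peptide as control. Eluates were analysed by SDS–PAGE, peroxidase-avidin blot and chemiluminescence.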

| Sequence | Apoptosis of CNGB3-expressing HEK293T cells, HLAH-z13 25 μg/ml ([1]; 25 μg/ml, 37°C, 20 hours, TUNEL) | Cell viability, CNGB3-positive A431 [2] | Concentration above which cell viability was affected, CNGB3-positive A431 [2] [µg/mL] | Effect on biotin-z13 localization (endosome-escaping activity) [3] | Apoptosis of CNGB3-MYC transfected HEK293T cells, dKLAK-z13 alone ([1]; culture medium of transfected cells, concentration not given) | Binding strength to Ishikawa cells among phage clones [4] | Blocking of cytotoxicity of KLAK-z13 plus HLA-z13 [5] | Protein bound to z13 beads and eluted by z13 peptide [6] |
| --- | --- | --- | --- | --- | --- | --- | --- | --- |
| HLAHLAHHLAHLAHHLAHVRRADNRPG [HLAH-z13] | did not undergo apoptosis | cell viability was not affected except at high concentrations | > 50 | diffuse cytoplasmic signals | – | – | – | – |
| KLAKLAKKLAKLAKKLAKVRRADNRPG [dKLAK-z13] | – | cell viability was not affected except at high concentrations | > 200 | – | apoptosis was not induced; also recorded: did not induce apoptosis | – | – | – |
| VRRADNRPG [z13] | – | cell viability was not affected | – | – | – | the strongest binder | blocked | single 68 kDa protein |
